Experimental data as given in PMC6976987 (Molecular Genetics and Metabolism Reports, 2020).

Assay: Safety assessments
Format: in vivo, human
In short: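 Open-label study in healthy adults. Safety was monitored after a single dose (Day 1), during multiple doses alone (Days 2–8), and during co-dosing (Days 9–15 with the CYP3A/P-gp inhibitor; Days 9–18 with the CYP2D6 inhibitor). Measures: treatment-emergent AEs, clinical labs, vital signs, physical exams, 12-lead ECG, 12 h continuous telemetry. An AE counted as treatment-related if possibly, probably or definitely related to study drug.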

[1] = concomitant dosing of eliglustat with paroxetine
[2] = concomitant dosing of eliglustat with paroxetine, Days 9 to 18, N = 35
[3] = multiple-dose eliglustat alone, Days 2 to 8, N = 36
[4] = paroxetine study (N = 36), whole study

With CCCCCCCC(=O)N[C@H](CN1CCCC1)[C@H](O)c1ccc2c(c1)OCCO2 [eliglustat] the tolerability (administered alone and with paroxetine) was “well tolerated”, the “subjects with application site dermatitis” value [1] was 31.4% and the “subjects with moderate treatment-related headache” value [1] was 11.4%. The “number of AEs” value [2] was 194 events, the “subjects with AEs” value [2] was 91.4% and the “subjects reporting AEs related to eliglustat” value (concomitant dosing with paroxetine, N = 35) was 65.7%. For the same compound, the “subjects reporting AEs possibly related to both eliglustat and paroxetine” value (concomitant dosing, N = 35) was 65.7%, the “subjects reporting treatment-related AEs” value (following a single dose of eliglustat, Day 1, N = 36) was 5.6% and the “subjects with moderate gastritis” value (following multiple-dose eliglustat) was 5.6%. For the same compound, the “subjects who discontinued treatment due to AEs” value (gastritis (eliglustat alone), dizziness and nausea, nausea and panic attack (concomitant dosing)) was 8.3%, the “subjects with moderate treatment-related headache” value (multiple-dose eliglustat) was 2.8% and the “number of AEs” value [3] was 31 events. For the same compound, the “subjects with AEs” value [3] was 41.7%, the “subjects reporting treatment-related AEs” value (multiple-dose eliglustat, Days 2 to 8, N = 36) was 27.8% and the “Any adverse event (AE), number of events” value [4] was 233 N. The “Any adverse event (AE), number of subjects” value [4] was 33 (91.7%) N (%), the “Any treatment-related AE, number of events” value [4] was 155 N and the “Any treatment-related AE, number of subjects” value [4] was 26 (72.2%) N (%). For the same compound, the “Discontinuations due to AE, number of events” value [4] was 5 N, the “Discontinuations due to AE, number of subjects” value [4] was 3 (8.3%) N (%) and the “Serious AEs, number of events” value [4] was 0 N. For the same compound, the “Serious AEs, number of subjects” value [4] was 0 (0.0%) N (%), the “Severe AEs, number of events” value [4] was 0 N and the “Severe AEs, number of subjects” value [4] was 0 (0.0%) N (%).
